Publication PMC4335298 (Genes & Development, 2015)
Values belong to the molecule of their own block, whether it stands above or below them.

How the values were obtained:
[1] = target: hTLX (construct of the size exclusion chromatography not stated) (human) (UniProt Q9Y466); assay: SEC
[2] = Size exclusion chromatography of hTLX
[3] = tested on: SHP full-length (NP_035980); assay: Coimmunoprecipitation with SHP; assay type: binding, mouse; details: Co-IP, Flag/HA fusions, Western blot
[4] = tested on: Gal4 transcriptional activity; assay: Gal4 reporter repression assay with Gal4-fused receptor LBDs; assay type: cell-based; details: Gal4-fused receptor LBD, cell reporter assay, AD293 cells
Outline: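 AD293 cells were cotransfected with Gal4-DBD fusions of the hTLX LBD (residues 182–385; H12 deletion residues 182–371) or the dTLX LBD (residues 229–472), wild type or mutant, plus a luciferase reporter. Repression fold is RLU with Gal4 alone relative to RLU with the Gal4-receptor fusion. Expression was checked by anti-Gal4 Western blot. Values are SD, n = 3, with at least two repeats, and groups were compared by two-tailed Student's t-test.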

Molecule: hTLX (construct of the size exclusion chromatography not stated) (from UniProt Q9Y466-1 1-385) (natural protein)
stoichiometry N [1]: 2

Molecule: hTLX: human TLX (NP_003260)
Oligomeric state in solution [2]: formed a dimer in solution

B1: Atrophin-2: Atrophin-2 (NP_001036046, residues 1087–1566) (protein)
chain: AAKASSSAHEGRLSDPQLSGPGHMRPSFEPPPTTIAAVPPYIGPDTPALRTLSEYARPHVMSPTNRNHPFYMPLNPTDPLLAYHMPGLYNVDPTIRERELREREIREREIRERELRERMKPGFEVKPPELDPLHPATN
modifications: left off: Gal4 DNA-binding domain, end not stated, kept
Interaction with SHP [3]: able to interact

Repressor activity (in words) [4]: compromised its repressor activity
B2: COUP-TF2∆H12: human COUP-TF2 residues 76–258, helix H12 deleted (protein, UniProt P24468 76-258, looked up, fragment)
chain: HIECVVCGDKSSGKHYGQFTCEGCKSFFKRSVRRNLSYTCRANRNCPIDQHHRNQCQYCRLKKCLKVGMRREAVQRGRMPPTQPTHGQFALTNGDPLNCHSYLSGYISLLLRAEPYPTSRFGSQCMQPNNIMGIENICELAARMLFSAVEWARNIPFFPDLQITDQVALLRLTWSELFVLNAA
modifications: ligand-binding domain, H12 deleted
